Measured values collected from several papers.
Lines come from different studies, so protocols differ.
BRAF V600E: Serine/threonine-protein kinase B-raf (BRAF, Homo sapiens, UniProt P15056, V600E)
BRAF: Serine/threonine-protein kinase B-raf (BRAF, Homo sapiens, UniProt P15056)

Nc1ncc2c(n1)-c1c([nH]c3ccc(C#CC4CC4)cc13)CCCC2 — remaining binding (BRAF V600E; binding, competition with immobilised ligand; 1 µM): 88%
CCN1CCN(Cc2ccc(C(=O)Nc3ccc(C)c(Oc4ccc5c(c4)CC(=O)N5)c3)cc2C(F)(F)F)CC1 — remaining binding (BRAF; binding, competition with immobilised ligand; 1 µM): 64%
CN(C)c1nccc(-c2cnc3ncccn23)n1 — remaining binding (BRAF; binding; 1 µM): 89%
C[C@@H](c1ccc(-n2cnc3c(N)ncnc32)cc1)N1CCc2nn(C)c(Cc3ccccc3)c2C1=O — remaining binding (BRAF; binding, competition with immobilised ligand; 0.1 µM): 100%
FC(F)(F)Oc1cccc(-c2cnc3ccc(-c4ccncc4)nn23)c1 — remaining binding (BRAF; cell-free assay, competition with immobilised ligand; 5 µM): 32%
CC1CCCN1c1nccc(-c2cnn3ncccc23)n1 (stereo not drawn) — remaining binding (BRAF V600E; binding; 1 µM): 100%
c1cncc(-c2cccc(Nc3nccc(NC4CCCCC4)n3)c2)c1 — remaining binding (BRAF V600E; binding, competition with immobilised ligand; 10 µM): 52%
CN(C)c1nccc(-c2cnn3ncccc23)n1 — remaining binding (BRAF V600E; binding; 1 µM): 69%
C[C@@H]1CN(c2ccc3ncc(-c4ccc5[nH]nc(C6CC6)c5c4)n3n2)C[C@H](C)O1 — remaining binding (BRAF; binding, competition with immobilised ligand; 0.5 µM): 100%
Cc1cnc(Nc2ccc(C(=O)N3CCC(N4CCCC4)CC3)cc2)nc1-c1cc2ccccc2s1 — remaining binding (BRAF V600E; binding, competition with immobilised ligand; 1 µM): 32%
NS(=O)(=O)c1cc(NC(=O)Cc2ccccc2)ccc1Oc1cccc(Cl)c1 — remaining binding (BRAF; cell-free assay, competition with immobilised ligand; 1 µM): 96%
COc1cnc(Nc2cccc(S(N)(=O)=O)c2)nc1N1CCN(c2ccccc2)C(=O)C1 — remaining binding (BRAF V600E; binding, competition with immobilised ligand; 1 µM): 84%
c1cnn2ncc(-c3ccnc(N4CCC45COC5)n3)c2c1 — remaining binding (BRAF V600E; binding; 1 µM): 63%
NS(=O)(=O)c1cc(NC(=O)C2(c3ccccc3Cl)CC2)ccc1Oc1cccc(Cl)c1 — remaining binding (BRAF; cell-free assay, competition with immobilised ligand; 1 µM): 71%
C[C@@H]1CCN(c2nccc(-c3cnn4ncccc34)n2)C1 — remaining binding (BRAF; binding; 1 µM): 75%
CCC(=N\O)/C(C)=C/c1ccc(F)cc1 — remaining binding (BRAF V600E; cell-free assay, competition with immobilised ligand; 1 µM): 77%
CN1CCN(c2ccc(Nc3nccc(-c4ccccc4)n3)cc2C(F)(F)F)CC1 — remaining binding (BRAF V600E; binding; 10 µM): 31%
CN([C@@H]1CCc2c(CC(=O)O)c3cc(S(C)(=O)=O)ccc3n2C1)S(=O)(=O)c1ccc(F)cc1 — remaining binding (BRAF; cell-free assay, competition with immobilised ligand; 1 µM): 98%
O=C(c1ccc(Nc2ncc(Cl)c(-c3ccc(Cl)s3)n2)cc1)N1CCC(N2CCCC2)CC1 — remaining binding (BRAF; binding, competition with immobilised ligand; 1 µM): 65%
N#Cc1ccccc1CSc1nnc2c(n1)[nH]c1ccccc12 — remaining binding (BRAF; binding, competition with immobilised ligand; 10 µM): 94%
Cc1cc(-n2nc(Cc3cc(F)cc(C(F)(F)F)c3)nc2C)ccc1C(N)=O — remaining binding (BRAF; cell-free assay, competition with immobilised ligand; 1 µM): 86%
O=C(Nc1c[nH]nc1C(=O)NC1CCNCC1)c1cc(F)cc(F)c1 — remaining binding (BRAF; binding, competition with immobilised ligand; 1 µM): 100%
O=C(NCCCN1CCOCC1)c1ccc(Nc2ncc(Cl)c(-c3ccc(Cl)s3)n2)cc1 — remaining binding (BRAF; binding, competition with immobilised ligand; 1 µM): 100%
CN(CCCC(F)(F)F)c1nccc(-c2cnn3ncccc23)n1 — remaining binding (BRAF; binding; 1 µM): 100%
COc1cc(-c2cn(C3CCc4ccccc4N(CC(F)(F)F)C3=O)nn2)ccc1-n1ccc(C)n1 (stereo not drawn) — remaining binding (BRAF; cell-free assay, competition with immobilised ligand; 1 µM): 100%
N[C@H]1CCN(c2nccc(-c3cnn4ncccc34)n2)C1 — remaining binding (BRAF V600E; binding; 1 µM): 92%
Cc1nc(Cc2cccc(C(F)(F)F)c2)sc1-c1ccc(C(N)=O)nc1 — remaining binding (BRAF; cell-free assay, competition with immobilised ligand; 1 µM): 73%
C=CC(=O)N1CCC(C(=O)NCC(=O)N2CCN(c3nc(-c4cnc(N)nc4C(F)F)nc(N4CCOCC4)n3)CC2)CC1 — remaining binding (BRAF V600E; binding, competition with immobilised ligand; 1 µM): 89%
CN(c1nccc(-c2cnn3ncccc23)n1)C1CC1 — remaining binding (BRAF V600E; binding; 1 µM): 100%
CNC(=O)[C@@H]1CC[C@@H](n2c(-c3ccc4cnccc4c3)nc3ccc(C(=O)NCc4cccc(C(N)=O)c4)cc32)C1 — remaining binding (BRAF V600E; binding, competition with immobilised ligand; 1 µM): 100%
O=C(c1ccc(Nc2ncc(Cl)c(-c3cc4ccccc4s3)n2)cc1)N1CCC(N2CCCC2)CC1 — remaining binding (BRAF V600E; binding, competition with immobilised ligand; 1 µM): 56%
Cc1c(NC(=O)c2cc(C(N)=O)nc3cc(F)ccc23)c(C(F)(F)F)nn1Cc1ccc(C#N)cc1 — remaining binding (BRAF V600E; cell-free assay, competition with immobilised ligand; 1 µM): 90%
O=C(NCCCN1CCOCC1)c1ccc(Nc2nccc(-c3cc4ccccc4s3)n2)cc1 — remaining binding (BRAF V600E; binding, competition with immobilised ligand; 1 µM): 67%
O=C(NCC1CCOCC1)c1n[nH]cc1NC(=O)c1c(F)cccc1F — remaining binding (BRAF V600E; binding, competition with immobilised ligand; 1 µM): 100%
O=C(c1ccc(Nc2nccc(-c3cc4ccccc4s3)n2)cc1)N1CCC(N2CCCC2)CC1 — remaining binding (BRAF; binding, competition with immobilised ligand; 1 µM): 38%
COc1ncc2cc3ccccc3nc2c1C#N — remaining binding (BRAF; cell-free assay, competition with immobilised ligand; 5 µM): 100%
